# Bioassay records as filed in PubChem BioAssay.
# KCNQ1 inh: inhibitors of human KCNQ1 potassium channel; P51787; hit rate 1.3% among 310,000; B-score at 10 µM; CHO-K1 KCNQ1, FluxOR thallium flux fluorescence; hits give high values;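 active = compounds whose thallium flux B-score, printed positive for inhibition, exceeds three library SD while starting fluorescence stays within three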;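 also: channel opened by potassium depolarization with thallium stimulus after 20 min compound exposure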
# Target sequence (P51787 whole entry, looked up): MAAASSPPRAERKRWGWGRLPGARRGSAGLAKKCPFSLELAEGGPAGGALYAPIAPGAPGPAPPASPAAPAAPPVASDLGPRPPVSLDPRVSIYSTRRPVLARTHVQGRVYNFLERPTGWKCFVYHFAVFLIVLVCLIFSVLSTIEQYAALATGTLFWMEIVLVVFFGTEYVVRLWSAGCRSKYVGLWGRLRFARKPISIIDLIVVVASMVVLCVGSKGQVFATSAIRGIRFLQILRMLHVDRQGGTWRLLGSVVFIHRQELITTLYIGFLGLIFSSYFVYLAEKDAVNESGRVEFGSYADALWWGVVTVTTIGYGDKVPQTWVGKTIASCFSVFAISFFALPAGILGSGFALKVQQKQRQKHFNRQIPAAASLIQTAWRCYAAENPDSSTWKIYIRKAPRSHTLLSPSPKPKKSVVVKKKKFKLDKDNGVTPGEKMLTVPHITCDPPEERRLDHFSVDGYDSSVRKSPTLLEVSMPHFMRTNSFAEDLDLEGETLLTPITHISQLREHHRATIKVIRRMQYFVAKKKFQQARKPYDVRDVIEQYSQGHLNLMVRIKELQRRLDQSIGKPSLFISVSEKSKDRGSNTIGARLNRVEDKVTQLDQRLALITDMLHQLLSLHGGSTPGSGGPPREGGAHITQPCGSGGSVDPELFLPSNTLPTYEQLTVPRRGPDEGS
# KCNK3 block: human KCNK3 channel inhibition, primary screen; O14649; CHO-KCNK3 thallium flux, FluxOR fluorescence; hits give low values; B-score at 10 µM; hit rate 0.84% among 340,000; AID 602410;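 active = B-score under library mean minus 4 SD, starting fluorescence ratio at most library mean plus 5 SD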;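 also: more negative B-score means stronger inhibition of thallium flux through KCNK3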
# Kir21 inh: blocks the mouse Kir2.1 inward-rectifier potassium channel. HEK293-Kir2.1, FluxOR thallium flux fluorescence; hits give low values. B-score at 10 µM. hit rate 0.85% among 310,000. AID 1672;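 active = fluorescence ratio B-score at or below minus 3 SD of library scores, with starting-brightness B-score within 2 SD, cut at about -4.2 in these data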;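 also: channel flux triggered by added potassium and thallium sulfate stimulus; B-score of peak minus minimum fluorescence over baseline after thallium stimulus; more negative B-score means stronger Kir2.1 block with less thallium influx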
# hERG protect: hERG (human) protection from proarrhythmic block; hit rate 0.51% among 310,000; Q12809; activation (rescue from dofetilide block), less the hit threshold, % at 10 µM; AID 1511; CHO-hERG, FluxOR thallium flux, dofetilide IC70 present;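 active = activation above the mean of controls blocked by dofetilide plus 5 SD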;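 also: thallium influx through hERG after potassium depolarization seen as dye fluorescence rise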
# KCNK9 inh: blocks the human KCNK9 two-pore domain potassium channel. B-score at 10 µM. hit rate 1.2% among 310,000. Q9NPC2. HEK293 KCNK9, FluxOR thallium flux fluorescence; hits give low values. AID 488922;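 active = ratio B-score over 3 SD below the library mean, with starting fluorescence within 5 SD of its mean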;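 also: negative B-score means less thallium flux so channel inhibition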
# KCNQ1 act: human KCNQ1 channel potentiation or activation. B-score at 10 µM. hit rate 0.35% among 310,000. AID 2648. CHO-K1 KCNQ1, thallium flux FluxOR fluorescence; hits give high values. P51787;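 active = fluorescence ratio B-score, a plate-corrected score, at least three library SD, with initial intensity B-score within 5 SD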
#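 Assay system: CHO-K1 cells stably expressing KCNQ1. Medium: assay buffer for compound exposure, DMSO matched across wells. Timing: 37 °C overnight plating, 90-min dark dye load, 20-min compound pretreatment. Signal: kinetic FluxOR fluorescence, 10 s baseline plus 110 s post-stimulus.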
# KCNK9 block conf: confirmation of human KCNK9 potassium channel inhibitors; shares compounds with KCNK9 inh; HEK293 KCNK9 cells, FluxOR thallium flux fluorescence; inhibition, % at 10 µM; hit rate 43% among 4,900; AID 492992;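 active = thallium signal inhibited by more than 5 SD of the compound-free buffer control wells, on both duplicate plates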;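 also: 0% = assay buffer control wells without compound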
# Kir2-1 spec: mouse Kir2.1 off-target activity of KCNK9 modulators; shares compounds with KCNK9 inh; inhibition, % at 10 µM; Kir2.1 cells, FluxOR thallium flux fluorescence; hit rate 4% among 4,900;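 active = thallium signal drop more than 5 SD beyond the mean of the no-compound control wells, seen in both duplicate plates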;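 also: signal is fluorescence rise after thallium addition divided by baseline fluorescence; plate controls were assay buffer only for no effect and full block by chlorpromazine control for full effect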
# KCNK9 uninduced: non-induced cell nonspecific activity of KCNK9 modulators; AID 492997; shares compounds with KCNK9 inh; hit rate 40% among 4,900; non-induced KCNK9-HEK293, FluxOR thallium flux; inhibition, % at 10 µM;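 active = thallium signal drop beyond 5 SD of the untreated control mean, on both duplicate plates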;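 also: plate controls were buffer only IC0 wells for no effect and SID17386958 at its maximal inhibitory level for full effect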
# KCNK3 confirm: human KCNK3 channel inhibition, confirmation assay; shares compounds with KCNK3 block; CHO-KCNK3 thallium flux, FluxOR fluorescence; 0% buffer, 100% carvedilol maximal block; ratio percent of control, % at 10 µM; hit rate 99% among 2,400; AID 651638;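 active = ratio percent of control, averaged over triplicates, above buffer control mean plus 5 SD, cut at about 64% in these data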;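 also: ratio is the fluorescence rise from min to max over baseline after thallium stimulus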
# KCNK3 uninduced: activity in cells without induced KCNK3 expression. shares compounds with KCNK3 block. non-induced KCNK3 parental cells, FluxOR thallium flux; hits give low values. thallium flux ratio (lower = more inhibition) at 10 µM. hit rate 40% among 2,400. AID 651747;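 active = thallium flux ratio, averaged over three wells, more than 5 SD below the buffer control mean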;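 also: host cells are CHO cells without KCNK3 induction; ratio is peak minus trough fluorescence over baseline then normalized to buffer controls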
# An asterisk follows results filed as active; i = inactive; nt = no result given. The list is not random: actives were taken first. Their share in the collection is about 3.8%.
SMILES,KCNQ1 inh,KCNK3 block,Kir21 inh,hERG protect,KCNK9 inh,KCNQ1 act,KCNK9 block conf,Kir2-1 spec,KCNK9 uninduced,KCNK3 confirm,KCNK3 uninduced
COc1ccc(NC(=S)N(Cc2cccnc2)Cc2ccco2)cc1,i,i,0.9,-17,i,i,nt,nt,nt,nt,nt
CC(C)OC(=O)CN1CCN(C2c3ccccc3-c3ccccc32)CC1,i,i,-2.1,-6,i,i,i,i,i,nt,nt
CN(CCOc1ccc(Cl)cc1)Cc1cccc(S(=O)(=O)N(C)C)c1,i,-9.2*,-1,-8,-9.7*,i,45%*,i,52%*,103*,i
CCOC(=O)Cc1csc2nc(-c3ccccc3)nn12,i,i,-0.22,-2,i,i,nt,nt,nt,nt,nt
COC(=O)c1nn(-c2ccccc2)c(-c2ccccc2)c1C(=O)c1ccccc1,i,-8.9*,0.41,-11,-9.4*,i,48%*,i,i,106*,i
CC1CCCN(S(=O)(=O)c2ccc(NC(=O)C3CC(=O)N(c4ccccc4)C3)cc2)C1 (centres undefined),i,i,-0.65,-6,i,i,nt,nt,nt,nt,nt
Cc1nn(-c2ccccc2)c(Cl)c1/C=N\NC(=O)c1cnccn1,i,i,-0.16,-10,i,i,nt,nt,nt,nt,nt
O=C(CCC(=O)N1CCOc2ccccc21)NCCCN1CCN(Cc2ccccc2)CC1,i,i,0.18,-6,i,i,nt,nt,nt,nt,nt
CC(C)(C)n1nnnc1C(c1ccccn1)N(Cc1ccccc1)Cc1ccc(Cl)cc1 (centres undefined),i,-9.2*,0.96,0,-16*,i,60%*,i,46%*,100*,0.15*
O=C(/C=C/c1cccc(C(F)(F)F)c1)Nc1cccc(C(F)(F)F)c1,9*,-11*,0.16,-5,i,i,i,i,i,107*,0.15*
NC(=NCCc1ccccc1)NS(=O)(=O)c1cccs1,i,i,0.6,-8,i,i,nt,nt,nt,nt,nt
Cc1c(N=C2N=C(NC(=O)c3cccs3)c3ccccc32)c(=O)n(-c2ccccc2)n1C,i,-9.9*,0.88,-17,-9.2*,i,56%*,i,56%*,141*,0.1*
CNC(=O)Nc1cccc(-c2cc(-c3c(Cl)cccc3Cl)no2)c1,i,-17*,0.49,-9,-15*,i,54%*,i,44%*,122*,0.16*
COc1ccc(S(=O)(=O)N2CCC(C(=O)N[C@@H](C)C(=O)NC3CCCC3)CC2)cc1,i,i,0.9,-4,i,i,nt,nt,nt,nt,nt
COC(=O)CSc1nc(N2CCCCC2)c2c(c1C#N)CCCC2,i,-11*,-2,4,-10*,i,38%*,i,35%*,104*,i
COc1ccccc1C(=O)Oc1ccc(C(C)(C)C)cc1,i,-9.1*,-2.3,-13,i,i,i,i,i,93*,0.16*
O=C(CC(CC(=O)c1ccccc1)c1ccccc1)c1ccccc1,i,-11*,0.83,-10,-12*,i,36%*,i,34%*,110*,i
N#CC(c1ccc(F)cc1)c1ccc(C(=O)c2ccc(F)cc2)cc1 (centres undefined),i,-10*,-1.6,-7,-9.7*,i,49%*,i,34%*,120*,i
O=[N+]([O-])c1ccc(SCc2ccco2)cc1N1CCOCC1,i,i,-2.8,0,i,i,i,i,i,nt,nt
O=c1c2ccccc2nc(SCc2ccccc2)n1Cc1ccco1,i,-11*,-0.78,-12,-12*,i,62%*,i,43%*,104*,i
Cc1cc(C(=O)OC(C)C(=O)Nc2nc(-c3ccccc3)cs2)c(C)o1 (centres undefined),i,i,-0.07,-8,i,i,i,i,i,nt,nt
COc1cc(C(=O)OCC(=O)NC2CCCC2)cc(OC)c1OC,i,i,-0.03,-5,i,i,nt,nt,nt,nt,nt
CCN1CCCc2cc(CN(CCN3CCOCC3)C(=O)Nc3ccc(C)c(C)c3)ccc21,i,i,-0.16,-12,i,i,i,i,i,nt,nt
COc1ccccc1C(CCN(Cc1cccs1)C(C)=O)c1ccco1 (centres undefined),i,-13*,-2.3,-14,-9.3*,i,40%*,i,34%*,105*,i
C=CCOc1c(CCC)cc(CCC)cc1C(N)=O,i,-9.8*,-2.8,-13,-9.4*,i,60%*,i,32%*,119*,0.15*
SMILES,KCNQ1 inh,KCNK3 block,Kir21 inh,hERG protect,KCNK9 inh,KCNQ1 act,KCNK9 block conf,Kir2-1 spec,KCNK9 uninduced,KCNK3 confirm,KCNK3 uninduced
C=CCn1c(SCC(=O)Nc2cccnc2Cl)nnc1-c1ccc(C(C)(C)C)cc1,i,i,1.4,-19,i,i,nt,nt,nt,nt,nt
Cc1cccc(NC(=O)NNC(=O)COc2ccc3ccccc3c2)c1,i,i,0,-4,i,i,nt,nt,nt,nt,nt
CCOC(=O)C1CCN(Cc2cn(C)nc2-c2ccc(Oc3ccccc3)cc2)CC1,i,i,-0.22,-15,i,i,i,i,i,nt,nt
CN=C(Nc1ccc(C(=O)OC)s1)c1ccccc1,i,i,0.06,-1,i,i,nt,nt,nt,nt,nt
CCOC(=O)C1=C(CSc2nc(CC)c(C)cc2C#N)OC(N)=C(C#N)C1c1ccc(OC)cc1 (centres undefined),i,-9.2*,0.86,-9,-9.7*,i,54%*,i,45%*,112*,0.15*
Cc1ccc(NC(=O)c2ccccc2N(C)S(C)(=O)=O)cc1C,i,i,0.58,-7,i,i,nt,nt,nt,nt,nt
O=C(N/N=C/c1cccc(Oc2ccccc2)c1)c1cccc(Br)c1,i,-11*,0.02,5.6*,-11*,i,54%*,i,26%*,99*,0.16*
CCOc1ncccc1C(=O)Nc1cccc(-c2nc3cccnc3s2)c1,i,-9.6*,0.05,-11,-10*,i,i,i,i,101*,i
CC1Cc2ccccc2N1C(=O)CN1CCc2ccccc2C1 (centres undefined),i,i,-0.36,-13,i,i,i,i,i,nt,nt
